{"source": "ChEMBL document CHEMBL4364279", "about": "“Design, synthesis, in-silico and biological evaluation of novel chalcone-O-carbamate derivatives as multifunctional agents for the treatment of Alzheimer's disease” (Eur J Med Chem, 2019)", "key": {"[1]": {"target": "Cholinesterase (Equus caballus) (UniProt P81908)", "sequence (P81908 whole entry)": "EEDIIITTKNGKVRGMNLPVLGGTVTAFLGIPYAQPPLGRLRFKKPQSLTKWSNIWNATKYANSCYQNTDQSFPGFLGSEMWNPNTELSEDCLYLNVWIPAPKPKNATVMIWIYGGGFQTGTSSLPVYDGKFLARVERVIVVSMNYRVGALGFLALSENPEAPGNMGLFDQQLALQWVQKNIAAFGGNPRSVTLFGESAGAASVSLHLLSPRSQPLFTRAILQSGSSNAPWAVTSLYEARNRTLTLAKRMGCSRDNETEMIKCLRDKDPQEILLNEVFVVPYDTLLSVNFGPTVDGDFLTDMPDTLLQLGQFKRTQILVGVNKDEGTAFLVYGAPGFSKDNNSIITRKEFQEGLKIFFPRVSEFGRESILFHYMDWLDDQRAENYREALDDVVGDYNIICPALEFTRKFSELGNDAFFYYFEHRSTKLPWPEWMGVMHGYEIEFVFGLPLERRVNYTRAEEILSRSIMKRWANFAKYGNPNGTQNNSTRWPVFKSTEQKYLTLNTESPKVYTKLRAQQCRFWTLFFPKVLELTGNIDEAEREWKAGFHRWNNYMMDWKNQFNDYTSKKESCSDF", "experiment": "Reversible inhibition of equine serum BuChE assessed as enzyme activity at 0.1 times IC50 using butyrylthiocholine iodide as substrate measured at 120 mins by Ellman's method relative to control", "parameters": "scale not given: the % may be the effect or the level left", "method_in_brief": "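Reversibility tested by recovery of equine serum BuChE activity after dilution of inhibitor, with activity monitored over time up to 240 min by the Ellman method (DTNB read at 412 nm). Activity expressed relative to untreated control. Three independent experiments.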"}, "Mus musculus [2]": {"test_system": "Mus musculus", "experiment": "Effect on total arm entries in Kunming mouse model of scopolamine-induced cognitive impairment in at 2.6 to 23.4 mg/kg, ig pretreated for 30 min followed by scopolamine challenge and measured after 30 mins by Y-maze test", "assay_type": "ADME, organism-based", "conditions": "in vivo, po, 0.5 h"}, "Mus musculus [3]": {"test_system": "Mus musculus", "experiment": "Reversal of scopolamine-induced memory cognitive memory impairment in Kunming mouse assessed as increase in spontaneous alteration behavior at 2.6 mg/kg, ig pretreated for 30 mins followed by scopolamine challenge and after 30 mins by Y-maze test", "assay_type": "functional, organism-based"}, "[4]": {"target": "Amyloid-beta precursor protein (Homo sapiens) (UniProt P05067)", "sequence (P05067 whole entry)": "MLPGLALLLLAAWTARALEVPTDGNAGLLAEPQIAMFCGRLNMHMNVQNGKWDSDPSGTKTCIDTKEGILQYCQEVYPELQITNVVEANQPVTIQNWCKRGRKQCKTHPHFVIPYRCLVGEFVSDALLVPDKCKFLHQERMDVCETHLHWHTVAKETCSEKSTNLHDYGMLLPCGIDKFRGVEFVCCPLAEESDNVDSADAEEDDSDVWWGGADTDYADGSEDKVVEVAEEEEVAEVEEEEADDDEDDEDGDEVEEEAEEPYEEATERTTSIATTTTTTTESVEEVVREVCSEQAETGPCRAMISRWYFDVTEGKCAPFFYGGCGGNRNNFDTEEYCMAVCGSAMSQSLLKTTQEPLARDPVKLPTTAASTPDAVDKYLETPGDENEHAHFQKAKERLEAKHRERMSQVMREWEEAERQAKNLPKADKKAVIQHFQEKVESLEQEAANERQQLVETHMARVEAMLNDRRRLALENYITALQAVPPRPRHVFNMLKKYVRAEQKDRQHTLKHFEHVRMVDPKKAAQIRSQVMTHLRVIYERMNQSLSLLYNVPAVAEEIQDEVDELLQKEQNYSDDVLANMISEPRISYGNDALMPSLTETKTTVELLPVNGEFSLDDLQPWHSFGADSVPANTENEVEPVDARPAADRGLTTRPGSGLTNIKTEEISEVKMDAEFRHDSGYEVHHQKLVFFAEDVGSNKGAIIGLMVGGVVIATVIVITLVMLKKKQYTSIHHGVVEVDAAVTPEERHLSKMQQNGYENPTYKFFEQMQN", "experiment": "Inhibition of self-induced amyloid beta (1 to 42) (unknown origin) aggregation at 25 uM after 24 hrs by thioflavin-T based fluorescence assay relative to control"}, "[5]": {"experiment": "Toxicity in Kunming mouse assessed as mortality at 20 to 500 mg/kg measured up to 14 days", "assay_type": "organism-based", "conditions": "in vivo, 336 h"}, "[6]": {"experiment": "Inhibition of Cu2+-induced amyloid beta (1 to 42 residues) (unknown origin) aggregation assessed as appearance of small bulk aggregates at 25 uM after 24 hrs uranyl acetate staining-based by TEM analysis", "method_in_brief": "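Aβ1-42 (25 µM) and Cu2+ (25 µM) incubated with compound at 37 °C for 24 h. Aliquots applied to carbon-coated copper/rhodium grids for 2 min at room temperature, washed with water, stained with 1% w/v uranyl acetate, air-dried 15 min, then examined by field-emission TEM.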"}, "Cholinesterase": {"target": "Cholinesterase (Equus caballus, UniProt P81908)", "sequence (P81908 whole entry)": "as the sequence (P81908 whole entry) above", "experiment": "Inhibition of equine serum BuChE using S-butyrylthiocholine iodide as susbtrate preincubated for 6 mins followed by substrate addition measured up to 3 mins by Ellman's method"}, "Mus musculus [7]": {"test_system": "Mus musculus", "experiment": "Reversal of scopolamine-induced memory cognitive memory impairment in Kunming mouse assessed as change in spontaneous alteration behavior at 23.4 mg/kg, ig pretreated for 30 mins followed by scopolamine challenge and after 30 mins by Y-maze test (reference value: 45.6%)", "assay_type": "functional"}, "[8]": {"experiment": "Toxicity in Kunming mouse assessed as abnormal behavior at 20 to 500 mg/kg measured up to 14 days", "assay_type": "organism-based", "conditions": "in vivo, 336 h"}, "PC-12": {"test_system": "PC-12", "experiment": "Neuroprotective activity against H2O2-induced cell death in rat PC12 cells assessed as cell viability at 1 uM pretreated for 2 hrs followed by H2O2 addition measured after 30 mins by MTT assay (reference value: 49.6%)", "assay_type": "functional", "conditions": "read-out: Activity"}, "[9]": {"experiment": "Disaggregation of Cu2+-induced preformed fibrils of amyloid beta (1 to 42 residues) (unknown origin) at 25 uM measured after 24 hrs by TEM analysis", "method_in_brief": "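Aβ1-42 (25 µM) with Cu2+ (25 µM) at 37 °C for 24 h, then compound (25 µM) added for another 24 h. 10 µL aliquots put on carbon-coated copper/rhodium grids for 2 min at room temperature, washed twice with water, stained with 1% w/v uranyl acetate, dried 15 min, then imaged by field-emission TEM.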"}}, "note": "Activity calls are given as the source filed them. The calls are words filed in the database; no cut-off is given here."}
{"smiles": "CCN(C)C(=O)Oc1cccc(/C=C/C(=O)c2ccccc2O)c1", "values": [{"measurement": "Activity", "setting": "[1]", "result": "< 75.1", "unit": "%"}, {"measurement": "Activity", "setting": "Mus musculus [2]", "result": "Non-Toxic"}, {"measurement": "Activity", "setting": "Mus musculus [3]", "result": "Active"}, {"measurement": "inhibition", "setting": "[4]", "result": 63.9, "unit": "%"}, {"measurement": "Activity", "setting": "[5]", "result": "Non-Toxic"}, {"measurement": "inhibition", "setting": "[6]", "result": "Active"}, {"measurement": "IC50", "setting": "Cholinesterase", "result": 3.1, "unit": "µM"}, {"measurement": "Activity", "setting": "Mus musculus [7]", "result": 59.5, "unit": "%"}, {"measurement": "Activity", "setting": "[8]", "result": "Non-Toxic"}, {"measurement": "viability at 1 µM", "setting": "PC-12", "result": 62.9, "unit": "%"}, {"measurement": "Activity", "setting": "[9]", "result": "Active"}]}
